Screens (PubChem)
Wee1 degr inh – blocks degradation of human Wee1 kinase | reporter increase, % at 5 µM | 1.2% of 220,000 active | P30291 | HeLa Luc-Wee1K328M stability, luciferase luminescence; 100% = proteasome inhibitor MG132 effect;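 active means activation above the mean of all tested compounds plus 3 SD, set per screening run, cut at about 8.8% in these data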;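 further: cells exposed to compound for 20 h before luminescence read; 0% = DMSO alone and 100% = MG132 at 30 µM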
Target sequence (P30291 whole entry K328M): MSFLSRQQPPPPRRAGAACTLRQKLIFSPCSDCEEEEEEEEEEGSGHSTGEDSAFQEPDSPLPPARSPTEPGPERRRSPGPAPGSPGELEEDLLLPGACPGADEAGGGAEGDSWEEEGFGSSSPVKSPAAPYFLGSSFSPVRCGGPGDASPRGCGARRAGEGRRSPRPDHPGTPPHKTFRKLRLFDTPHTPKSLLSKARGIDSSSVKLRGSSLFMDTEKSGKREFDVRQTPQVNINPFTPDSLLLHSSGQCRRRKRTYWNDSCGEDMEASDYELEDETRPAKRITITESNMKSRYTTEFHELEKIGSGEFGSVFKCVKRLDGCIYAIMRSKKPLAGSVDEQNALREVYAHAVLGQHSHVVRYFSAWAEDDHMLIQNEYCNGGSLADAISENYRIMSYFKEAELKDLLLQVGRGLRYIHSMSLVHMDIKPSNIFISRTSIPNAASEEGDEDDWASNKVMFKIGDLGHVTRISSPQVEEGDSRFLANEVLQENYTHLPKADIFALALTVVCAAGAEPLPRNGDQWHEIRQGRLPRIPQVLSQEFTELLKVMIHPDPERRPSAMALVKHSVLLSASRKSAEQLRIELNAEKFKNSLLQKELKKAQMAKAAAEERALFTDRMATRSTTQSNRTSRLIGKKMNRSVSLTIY
AI-2 QS modul – Vibrio harveyi AI-2 quorum sensing modulation. Vibrio harveyi JMH597 AI-2 luminescence/OD600 ratio, 9 h; active compounds read low; strain lacks LuxN and CqsS sensors; 0 = neutral-control median. activity change, % at 7.5 µM. AID 2094. 0.4% of 300,000 active; in the data active means activity change below about -75%, passing the limit was not always enough;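 further: luminescence divided by OD600 gain over 9 h not by final OD600 alone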
Runt-CBFb FRET – blocks binding of human RUNX1 Runt domain to CBFb. Q01196+Q13951. Cerulean-Runt/Venus-CBFb FRET ratio 530/480, 1 h. inhibition, % at 20 µM. 0.46% of 220,000 active;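 active means inhibition over about 50% at 20 µM in the single-dose screen, limit read from the data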;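 further: 0% = DMSO wells and 100% = excess unlabeled CBFb competitor control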
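test system = Cerulean-tagged RUNX1 Runt domain (FRET donor) fusion protein | reagent = Venus-CBFb binding partner, 100 nM | incubation = protein complex preformed 1 h, compound exposure 1 h, room temperature, dark | detection = FRET fluorescence | read-out basis = loss of energy transfer signal | controls = 5 µM unlabeled CBFb as full-inhibition high control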
KLK7 zymogen act – activates the human kallikrein-7 zymogen; AID 652039; activation, % at 7 µM; P49862; 0.9% of 370,000 active; purified proKLK7, EDANS-DABCYL substrate fluorescence; 100% is mature enzyme control, 0% vehicle;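 active means activation above the mean of all tested compounds plus 3 SD, computed per campaign excluding outliers beyond control limits, cut at about 13% in these data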
Runt-SMMHC FRET – inhibitors of human RUNX1 Runt domain binding to CBFb-SMMHC | Cerulean-Runt/Venus-CBFb-SMMHC FRET ratio 530/480, 1 h | Q01196+Q13951 | inhibition, % at 20 µM | 0.74% of 220,000 active;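 active means mean inhibition across duplicate retests at 20 µM reaching about 50%, limit read from the data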;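 further: 0% = DMSO wells and 100% = wells with excess untagged CBFb-SMMHC; inhibitors lower the FRET ratio by blocking Runt binding to CBFb-SMMHC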
RanGTP-Imp inh – inhibitors of RanGTP-importin-beta interaction, primary screen, biochemical, FRET, CFP-Ran, YFP-importin-beta, homogeneous. cell-free CFP-Ran/YFP-importin-beta FRET ratio. inhibition, % (no concentration beside the values). 1.1% of 300,000 active;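 active means more than half of the replicate wells show a fall in the fluorescence ratio signal beyond about 16%, limit read from the data, passing the limit was not always enough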;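 further: 0% = DMSO wells and 100% = Ran loaded with GDP instead of GTP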
KLK7 act conf – confirmation of human kallikrein-7 zymogen activators; shares compounds with KLK7 zymogen act; purified proKLK7, EDANS-DABCYL substrate fluorescence; scaled: vehicle 0, mature enzyme 100; 68% of 3,200 active; AID 686949; activation, % at 7 µM;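 active means activation, as change over the incubation, above the mean of all tested compounds plus 3 SD, cut at about 13% in these data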
EDANS interfere – fluorescence interference counter-screen for KLK7 activators; activation, % at 7 µM; 80% of 3,200 active; shares compounds with KLK7 zymogen act; EDANS-DABCYL substrate fluorescence interference, no enzyme, 4 h; solvent 0%, active enzyme control 100%;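 active means activation above the all-compound mean plus 3 SD, ignoring values outside control-based bounds, cut at about 4.8% in these data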;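 further: value is the 4 h activation minus the activation read at time zero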
Active calls of the source: *; ? = inconclusive; . = no result given. The list is not random: actives were taken first. Their share in the collection is about 2.9%.

SMILES	Wee1 degr inh	AI-2 QS modul	Runt-CBFb FRET	KLK7 zymogen act	Runt-SMMHC FRET	RanGTP-Imp inh	KLK7 act conf	EDANS interfere
Cc1cc(C)c2c(N)c(C(=O)NN3CC(=O)N(c4ccccc4)CC3=O)sc2n1	0	27	6	109*	6	8	32*	38*
Nc1nc2cc3c(cc2cc1C(=O)NCc1cccnc1)OCO3	.	.	.	18*	.	.	30*	36*
C=CCNC(=O)CN1c2cccc3cccc(c23)S1(=O)=O	.	32	.	13*	.	3	4	7.1*
CCOC(=O)CCC(NC(=O)CCCCCCCC(=O)NC(CCC(=O)OCC)C(=O)OCC)C(=O)OCC (configuration not stated)	0	17	0	-1	-1	3	.	.
O=C(NCC1CCCO1)C(=O)NCC1CCCN1S(=O)(=O)c1ccccc1 (configuration not stated)	.	18	.	0	.	2	.	.
CCCCCNc1nc(NCCCO)c(C#N)c2c1CN(C)CC2	-2	31	34	20*	79*	146*	17*	23*
COc1ccc(-c2c(C)oc3c(CN4CCN(C)CC4)c(O)ccc3c2=O)cc1	-2	22	1	59*	2	3	40*	50*
CCOC(=O)C1=Nc2cccc3c(O)ccc1c23	.	.	.	53*	.	.	79*	85*
CN(CC(=O)Nc1ccc(N2CCOCC2)cc1)CC(=O)Nc1ccccc1C#N	-2	33	-1	0	4	0	.	.
Cc1cc(N2CCN(C)CC2)nc2ccc(NC(=O)c3ccc4c(c3)OCO4)cc12	-2	.	0	19*	-1	.	7	6.9*
O=S1(=O)c2ccc(Br)cc2OC[C@H](Cc2ccccc2)N1Cc1cn(Cc2ccc(Cl)cc2)nn1	.	.	.	0	.	.	.	.
O=C(NC(=S)Nc1nc2c(s1)CCCC2)c1ccccc1	0	2	3	-1	2	-1	.	.
Nc1cccc2c1C(=O)N(C(=O)c1ccc(Cl)c(S(=O)(=O)N3CCCCCC3)c1)C2=O	3	17	-12	18*	62*	20*	217*	233*
CCOC(=O)COc1ccc2c(c1)C(=O)CC(C)(C)O2	5	28	4	18*	6	3	67*	67*
O=C(COC(=O)CNC(=O)C1CCCCC1)Nc1cc(C(F)(F)F)ccc1Cl	.	.	.	-1	.	.	.	.
CC[C@@H]1CN(C)[C@H]2Cc3c([nH]c4ccccc34)C(=O)C[C@@H]1[C@@H]2C(=O)OC	.	18	.	17*	.	-4	5	5.2*
CC1=C(C#N)C(c2cccnc2)C2=C(CC(c3ccc(Cl)cc3)CC2=O)N1 (configuration not stated)	2	40	7	13*	15	2	2	9.2*
CC(C)Cn1c(CN2CCCCC2C)nc2c1c(=O)n(C)c(=O)n2C (configuration not stated)	3	16	-1	0	-4	?	.	.
N=c1c(S(=O)(=O)c2ccc(Br)cc2)cc2c(=O)n3ccccc3nc2n1Cc1ccccc1	.	17	.	0	.	0	.	.
Cc1c(C)c2c(OCC(=O)NCC(=O)NCC(=O)O)cc3c(c2oc1=O)CCC(C)(C)O3	.	24	.	57*	.	6	79*	79*
COc1ccccc1CNC(=O)CCCc1nnc2n(C)c(=O)c3sccc3n12	.	43	.	0	.	4	.	.
CCCCc1cc(=O)oc2cc(O)ccc12	-3	6	40	56*	86*	4	79*	78*
C/C(=N\NC(=O)c1ccccc1OCc1ccc(F)cc1)c1ccccn1	.	.	.	-1	.	.	.	.
CCn1c(CN2CCN(Cc3ccc(C)cc3)C(CCO)C2)nc2ccccc21 (configuration not stated)	-3	5	-1	0	0	2	.	.
Cc1cc(C)c2nc3nc(C)c(C)cc3c(N)c2c1	1	36	19	50*	92*	14	34*	41*
